Compound activity deposited in PubChem by several laboratories.
XiGFP reactiv = reactivates the inactive X chromosome in mouse fibroblasts; XiGFP mouse fibroblasts, % GFP-positive cells imaging, 3 d; cells co-treated with 5-aza-dC sensitizer; scaled so ellipticine positive control = 100%; AID 743238; activation, % at 7.58 µM; 360,000 tested, 0.055% active;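 active = mean normalized replicate activation at least 10% and every replicate at or above 10%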;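 note: 0% = median of on-plate neutral control wells and 100% = ellipticine 6 µM median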
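System: XiGFP fibroblasts, SV40-immortalized. Medium: DMEM plus 5-aza-dC sensitizer. Doses: single point. Timing: 3 d treatment, 15 min room-temperature fixation. Control set: ellipticine 6 µM.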
V-ATPase pHluor = yeast V-ATPase proton transport regulation by pHLuorin | S. cerevisiae, pHLuorin cytosolic pH fluorescence | response, % at 10 µM | 350,000 tested, 0.37% active | AID 504577; in the data active = response mostly above about 7.3%, no sharp cut-off; inactive = mostly below about 5.4%; note: actives read high
NTR1 ag = activates human neurotensin receptor 1 | NTR1-U2OS beta-arrestin-GFP spot imaging, agonist mode | P30989 | activation, % at 20 µM | AID 493036 | 330,000 tested, 0.17% active;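 active = activation at or above 40% of the spot to cytoplasm intensity ratio, with at least 20 cells analyzed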;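 note: 0% = DMSO without peptide and 100% = 100 nM NTR1 peptide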
MIN6 prolif = inducers of beta-cell replication in MIN6 cells | proliferation, % at 10 µM | MIN6 cells proliferation, ATPlite luminescence, 48 h; cells starved in 0.2% serum; 100% = growth in 10% serum | AID 2380 | 330,000 tested, 0.29% active;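 active = compounds whose signal lies at least 3.5 SD above the mean of all wells on their plate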;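 note: 0% = DMSO-treated cells in low-serum medium and 100% = 10% serum control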
T cell modulator = T cell immune modulators affecting CD8 T cell-vesicle binding; response (vesicle binding), % at 7 µM; AID 2052; 330,000 tested, 0.068% active; 2C CD8+ T cell-vesicle binding, flow cytometry; active compounds read low;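 active = response, share of CD8 T cells binding vesicles, and their 90th percentile fluorescence all below set limits, cut at about 80% in these data, passing the limit was not always enough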;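 note: values below 100% mean blocked vesicle binding to the CD8+ T cells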
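incubation = binding step 1.5 h, 37 °C, antibody labelling 20 min, ice | test system = 2C mouse CD8+ T cells | read-out basis = percent CD8+ FL2 mean versus row control | controls = Peptide-free naked vesicles (low) and QL9 vesicles with 0.7% DMSO vehicle (high) | detection = flow cytometry of vesicle-bound cells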
Arr AP2 block = inhibitors of human beta-arrestin and AP2 interaction; FITC-arrestin peptide / GST-AP2 beads, flow cytometry; AP2 beta2 appendage carries R879A mutation; inhibition, % at 10 µM; 340,000 tested, 0.31% active; AID 504490;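 active = inhibition above a set limit, near 3 SD of compounds lacking own fluorescence, cut at about 54% in these data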;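 note: plate controls were DMSO wells for no effect and 5 µM unlabelled arrestin peptide for full effect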
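System: GST-AP2 R879A bound to glutathione beads, E. coli-expressed. Also added: 50 nM FITC-arrestin peptide. Schedule: compound with beads 12 min RT, then probe 1 h RT. Signal: bead flow cytometry, FITC channel. Read-out basis: percent response.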
Arr-AP2 CP1 = blocks beta-arrestin peptide binding to human AP2 | shares compounds with Arr AP2 block | GST-AP2 beads, FITC arrestin peptide binding, flow cytometry; GST-fused beta2-adaptin appendage, R879A mutant | inhibition, % at 10 µM | 1,300 tested, 2% active | AID 504908;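 active = inhibition above a set limit, roughly 3 SD of non-fluorescent compound noise, cut at about 38% in these data; inactive = inhibition at or below that limit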;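 note: loss of bead fluorescence from 50 nM FITC arrestin peptide bound to appendage; 0% = negative control wells and 100% = excess unlabelled arrestin peptide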
GST GSH counter = counter-screen for beta-arrestin AP2 inhibitors: GST-GSH bead binding; GST-fluorescein binding to GSH beads, fluorescence; 1,300 tested, 2% active; inhibition, % at 10 µM; shares compounds with Arr AP2 block;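 active = inhibition above 50%, about 3 SD of the inhibition seen with non-fluorescent compounds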;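 note: fluorescein maleimide labelled GST captured on 4 micron glutathione beads; higher means more loss of bead fluorescence from quenching or blocked binding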
An asterisk follows results filed as active; i = inactive; x = not tested or not shown. Shown are actives, neighbours in structure and some others; about 0.89% of the full set was active somewhere.

SMILES | XiGFP reactiv | V-ATPase pHluor | NTR1 ag | MIN6 prolif | T cell modulator | Arr AP2 block | Arr-AP2 CP1 | GST GSH counter
CCOc1ncccc1C(=O)OCC(=O)Nc1cc(S(=O)(=O)N2CCOCC2)ccc1Cl | 0 | -1 | 0 | 1 | 128 | 2 | x | x
CSc1nc2c(c(=O)n1Cc1ccccc1)SC(C)C2 (centres undefined) | x | 4 | -1 | 3 | 369 | 56* | -5 | -2
Cc1ccc(CN2C(=O)CCC2C(=O)NCc2ccco2)cc1 (centres undefined) | x | -1 | 1 | 1 | 336 | 92* | 13 | 1
Cc1cccc(CNc2ncnc3ccc(-c4ccoc4)cc23)c1 | 0 | 5 | 1 | -7 | 377 | 4 | x | x
CN(C)C(CNC(=O)CCNS(=O)(=O)c1ccccc1C(F)(F)F)c1ccccc1 (centres undefined) | 0 | 2 | -2 | 0 | 527 | 58* | 10 | -4
COc1ccc(S(=O)(=O)Nc2ccc3c(c2)CC(=O)N([C@H](C)CO)C[C@H](C)[C@@H](CN(C)S(=O)(=O)c2ccc(C)cc2)O3)cc1 | -1 | x | x | x | x | x | x | x
O=C(Oc1ccc2ccc(=O)oc2c1)N1CCOCC1 | x | 0 | -1 | -2 | 338 | 55* | 1 | -9
O=C(NCC1CCCO1)c1cc(-c2ccccc2)nc2ccc(Br)cc12 (centres undefined) | 0 | -6 | 0 | 6 | 314 | 54* | 1 | -5
C[C@H]1CN([C@@H](C)CO)C(=O)c2cc(NS(=O)(=O)c3ccccc3)ccc2O[C@H]1CN(C)Cc1ccccc1 | 0 | x | x | x | x | x | x | x
CCS(=O)(=O)NCC[C@H]1CC[C@H](NC(=O)C2CC2)[C@@H](CO)O1 | 0 | x | x | x | x | x | x | x
C1=C(CCNc2nnnn2-c2ccccc2)CCCC1 | x | -3 | 0 | -6 | 546 | 55* | 4 | -1
O=C(NCCc1ccc(C(F)(F)F)cc1)C1CCC(=O)N(CCCc2ccccc2)C1 (centres undefined) | 0 | 2 | 2 | -4 | 491 | -2 | 6 | 4
Cc1cnc(C(=O)OCC(=O)c2ccc(C3CCCCC3)cc2)cn1 | 0 | 16 | 2 | -4 | i | 57* | 2 | -3
CN(C)C(=O)c1cc(C(=O)c2ccc(C(F)(F)F)cc2F)c[nH]1 | 0 | 1 | -2 | 1 | 166 | 62* | -18 | 1
C[C@@H]1CN([C@@H](C)CO)C(=O)Cc2cc(NS(=O)(=O)c3cn(C)cn3)ccc2O[C@@H]1CN(C)C(=O)Nc1cccc2ccccc12 | 0 | x | x | x | x | x | x | x
Cc1c(C(=O)NCCN2CCCC(O)C2)oc2c(F)cccc12 (centres undefined) | 0 | -1 | 0 | 3 | 340 | 58* | -11 | -3
O=C(Cc1ccc(NC(=O)C2CCN(C(=O)C3CCC3)CC2)cc1)Nc1cccc(C(=O)N2CCCCC2)c1 | 0 | 3 | x | x | x | 60* | 5 | -12
O=C(Nc1ccc(Br)cc1F)c1ccncc1 | x | 3 | 0 | -2 | 354 | 97* | 2 | 0
C/C=C/c1ccc2c(c1)O[C@@H](CN(C)C(=O)C1CC1)[C@@H](C)CN([C@H](C)CO)S2(=O)=O | 0 | x | x | x | x | x | x | x
COc1ccc(-c2nn(-c3ccccc3)cc2/C=C(\C#N)S(=O)(=O)c2ccccc2)cc1OC | 0 | 0 | 2 | -1 | 305 | 78* | 22 | -3
CCCC#Cc1cnc2c(c1)C(=O)N([C@@H](C)CO)C[C@@H](C)[C@H](CN(C)Cc1ccccc1F)O2 | 0 | x | x | x | x | x | x | x
COc1ccc(NC(=O)Nc2ccc3c(c2)C(=O)N([C@H](C)CO)C[C@@H](C)[C@H](CN(C)S(=O)(=O)c2ccc(Cl)cc2)OCCCC[C@@H](C)O3)cc1 | 0 | x | x | x | x | x | x | x
C[C@H](CO)N1C[C@H](C)[C@H](CN(C)C(=O)Nc2ccccc2)Oc2c(NS(=O)(=O)c3cccs3)cccc2C1=O | -1 | x | x | x | x | x | x | x
COc1ccccc1NS(=O)(=O)c1cc(NC(=O)c2sc3cc(Cl)ccc3c2Cl)ccc1C | 0 | 2 | -1 | 0 | i | 105* | 3 | 4
